Data from ChEMBL document CHEMBL5724801, “EUbOPEN Chemogenomics Library - Multiplex” (2024).
Where “and” joins values, the source holds several entries; their conditions need not be identical. Equal entries are not always repeated.

System: U2OS
Assay: Multiplex assay against U2OS
Type: toxicity, cell-based
Conditions: human
Procedure, shortened: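 With compound added, live cells were imaged on a CQ1 microscope at 37°C and 5% CO2; staining with Hoechst33342, BioTracker Green Microtubule Cytoskeleton Dye, MitoTracker Red and Annexin V Alexa Fluor 680 had been done at seeding. The CellPathfinder machine-learning gating scheme split cells into Hoechst high-intensity objects or normal cells, normal cells into healthy, pyknosed or fragmented nuclei, and pyknosed cells into mitotic or apoptotic. The tubulin, mitochondrial-mass and membrane-permeability phenotypes are per cents of healthy-nucleus cells.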

[1] = 12 h, 1 µM, compound concentration 1 uM
[2] = 12 h, 10 µM, compound concentration 10 uM
[3] = 24 h, 1 µM, compound concentration 1 uM
[4] = 24 h, 10 µM, compound concentration 10 uM
[5] = 48 h, 1 µM, compound concentration 1 uM
[6] = 48 h, 10 µM, compound concentration 10 uM

COc1cc(C(=O)N2CC[C@@H](O)[C@@H](N)C2)cc2nc(-c3cc4ccccc4n3CC3CC3)n(C)c12.Cl
Population Apoptotic (%) [1]: 50% and 75%
Population Fragmented Nuclei (%) [1]: 32% and 15%
Population Healthy Nuclei (%) [1]: 53% and 75%
Population Hoechst High Intensity Objects (%) [1]: 4% and 1%
Population Membrane Permeable-Phenotype (%) [1]: 38% and 20%
Population Mitochondria Different-Phenotype (%) [1]: 16% and 18%
Population Mitotic Cells (%) [1]: 50% and 25%
Population Normal (%) [1]: 95% and 98%
Population Pyknosed Nuclei (%) [1]: 14% and 8%
Population Tubulin-Different-Phenotype (%) [1]: 29% and 15%
Total Cell Count [1]: 223 and 92
Population Apoptotic (%) [2]: 68% and 56%
Population Fragmented Nuclei (%) [2]: 23% and 16%
Population Healthy Nuclei (%) [2]: 38% and 61%
Population Hoechst High Intensity Objects (%) [2]: 6% and 5%
Population Membrane Permeable-Phenotype (%) [2]: 75% and 79%
Population Mitochondria Different-Phenotype (%) [2]: 88% and 91%
Population Mitotic Cells (%) [2]: 31% and 44%
Population Normal (%) [2]: 93% and 94%
Population Pyknosed Nuclei (%) [2]: 37% and 22%
Population Tubulin-Different-Phenotype (%) [2]: 96% and 94%
Total Cell Count [2]: 208 and 120
Population Apoptotic (%) [3]: 78% and 75%
Population Fragmented Nuclei (%) [3]: 28% and 18%
Population Healthy Nuclei (%) [3]: 54% and 69%
Population Hoechst High Intensity Objects (%) [3]: 3% and 2%
Population Membrane Permeable-Phenotype (%) [3]: 19% and 17%
Population Mitochondria Different-Phenotype (%) [3]: 14% and 18%
Population Mitotic Cells (%) [3]: 21% and 25%
Population Normal (%) [3]: 96% and 97%
Population Pyknosed Nuclei (%) [3]: 17% and 11%
Population Tubulin-Different-Phenotype (%) [3]: 12% and 17%
Total Cell Count [3]: 243 and 109
Population Apoptotic (%) [4]: 84% and 71%
Population Fragmented Nuclei (%) [4]: 25% and 26%
Population Healthy Nuclei (%) [4]: 35% and 48%
Population Hoechst High Intensity Objects (%) [4]: 4%
Population Membrane Permeable-Phenotype (%) [4]: 57% and 50%
Population Mitochondria Different-Phenotype (%) [4]: 88% and 85%
Population Mitotic Cells (%) [4]: 15% and 28%
Population Normal (%) [4]: 95%
Population Pyknosed Nuclei (%) [4]: 38% and 25%
Population Tubulin-Different-Phenotype (%) [4]: 78% and 90%
Total Cell Count [4]: 222 and 133
Population Apoptotic (%) [5]: 82% and 76%
Population Fragmented Nuclei (%) [5]: 23%
Population Healthy Nuclei (%) [5]: 61%
Population Hoechst High Intensity Objects (%) [5]: 2%
Population Membrane Permeable-Phenotype (%) [5]: 9% and 17%
Population Mitochondria Different-Phenotype (%) [5]: 5% and 11%
Population Mitotic Cells (%) [5]: 17% and 23%
Population Normal (%) [5]: 97%
Population Pyknosed Nuclei (%) [5]: 15% and 14%
Population Tubulin-Different-Phenotype (%) [5]: 5% and 12%
Total Cell Count [5]: 304 and 149
Population Apoptotic (%) [6]: 88% and 92%
Population Fragmented Nuclei (%) [6]: 29% and 30%
Population Healthy Nuclei (%) [6]: 35%
Population Hoechst High Intensity Objects (%) [6]: 12% and 6%
Population Membrane Permeable-Phenotype (%) [6]: 47%
Population Mitochondria Different-Phenotype (%) [6]: 65% and 84%
Population Mitotic Cells (%) [6]: 11% and 7%
Population Normal (%) [6]: 87% and 93%
Population Pyknosed Nuclei (%) [6]: 35% and 34%
Population Tubulin-Different-Phenotype (%) [6]: 62% and 75%
Total Cell Count [6]: 232 and 131

CN(C)CCCc1cc(C(=O)Nc2ccc(-c3ccncc3)cc2)ccc1O.Cl.Cl
Population Apoptotic (%) [1]: 89% and 100%
Population Fragmented Nuclei (%) [1]: 29% and 10%
Population Healthy Nuclei (%) [1]: 60% and 75%
Population Hoechst High Intensity Objects (%) [1]: 2% and 0%
Population Membrane Permeable-Phenotype (%) [1]: 6% and 2%
Population Mitochondria Different-Phenotype (%) [1]: 0% and 1%
Population Mitotic Cells (%) [1]: 10% and 0%
Population Normal (%) [1]: 97% and 99%
Population Pyknosed Nuclei (%) [1]: 9% and 13%
Population Tubulin-Different-Phenotype (%) [1]: 3% and 0%
Total Cell Count [1]: 199 and 124
Population Apoptotic (%) [2]: 77% and 42%
Population Fragmented Nuclei (%) [2]: 28% and 24%
Population Healthy Nuclei (%) [2]: 62% and 63%
Population Hoechst High Intensity Objects (%) [2]: 4% and 1%
Population Membrane Permeable-Phenotype (%) [2]: 7% and 4%
Population Mitochondria Different-Phenotype (%) [2]: 1% and 8%
Population Mitotic Cells (%) [2]: 22% and 57%
Population Normal (%) [2]: 95% and 98%
Population Pyknosed Nuclei (%) [2]: 9% and 12%
Population Tubulin-Different-Phenotype (%) [2]: 2%
Total Cell Count [2]: 237 and 113
Population Apoptotic (%) [3]: 100% and 94%
Population Fragmented Nuclei (%) [3]: 28% and 11%
Population Healthy Nuclei (%) [3]: 65% and 77%
Population Hoechst High Intensity Objects (%) [3]: 2% and 4%
Population Membrane Permeable-Phenotype (%) [3]: 5% and 7%
Population Mitochondria Different-Phenotype (%) [3]: 2% and 5%
Population Mitotic Cells (%) [3]: 0% and 5%
Population Normal (%) [3]: 97% and 95%
Population Pyknosed Nuclei (%) [3]: 6% and 11%
Population Tubulin-Different-Phenotype (%) [3]: 3% and 5%
Total Cell Count [3]: 247 and 178
Population Apoptotic (%) [4]: 72% and 66%
Population Fragmented Nuclei (%) [4]: 28% and 21%
Population Healthy Nuclei (%) [4]: 58% and 63%
Population Hoechst High Intensity Objects (%) [4]: 4% and 0%
Population Membrane Permeable-Phenotype (%) [4]: 6% and 4%
Population Mitochondria Different-Phenotype (%) [4]: 3% and 8%
Population Mitotic Cells (%) [4]: 27% and 33%
Population Normal (%) [4]: 95% and 100%
Population Pyknosed Nuclei (%) [4]: 13% and 15%
Population Tubulin-Different-Phenotype (%) [4]: 1% and 2%
Total Cell Count [4]: 257 and 118
Population Apoptotic (%) [5]: 88% and 93%
Population Fragmented Nuclei (%) [5]: 25% and 15%
Population Healthy Nuclei (%) [5]: 69% and 71%
Population Hoechst High Intensity Objects (%) [5]: 3%
Population Membrane Permeable-Phenotype (%) [5]: 5% and 7%
Population Mitochondria Different-Phenotype (%) [5]: 3%
Population Mitotic Cells (%) [5]: 11% and 6%
Population Normal (%) [5]: 96%
Population Pyknosed Nuclei (%) [5]: 5% and 13%
Population Tubulin-Different-Phenotype (%) [5]: 3% and 4%
Total Cell Count [5]: 338 and 259
Population Apoptotic (%) [6]: 74% and 68%
Population Fragmented Nuclei (%) [6]: 25% and 20%
Population Healthy Nuclei (%) [6]: 61% and 63%
Population Hoechst High Intensity Objects (%) [6]: 5% and 4%
Population Membrane Permeable-Phenotype (%) [6]: 5% and 13%
Population Mitochondria Different-Phenotype (%) [6]: 3% and 8%
Population Mitotic Cells (%) [6]: 25% and 32%
Population Normal (%) [6]: 94% and 95%
Population Pyknosed Nuclei (%) [6]: 12% and 16%
Population Tubulin-Different-Phenotype (%) [6]: 5% and 9%
Total Cell Count [6]: 352 and 160
